Results: article PMC5431288 (European journal of medicinal chemistry, 2016)

Key:
HeLa cells [1] = experiment: ROS production; type: cell-based, human; conditions: 24 or 48 h
Outline: (§1)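 HeLa or Jurkat cells were treated with test compound for 24 or 48 h, then loaded with H₂-DCFDA, which ROS oxidise to fluorescent DCF. Fluorescence was measured by flow cytometry. Mean ± SEM of three independent experiments.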

Jurkat cells [2] = experiment: Flow cytometric cell cycle analysis, Jurkat; type: cell-based, human; conditions: 24 h, different concentrations
Outline: (§2)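 5 × 10⁵ HeLa (DMEM) or Jurkat (RPMI-1640) cells, both with 10% FBS, were treated with a range of test compound concentrations for 24 h. Cells were then collected and fixed in ice-cold 70% ethanol, lysed in buffer with RNase A and 0.1% Triton X-100, and PI-stained. DNA content was read by flow cytometry and histograms analysed for phase percentages. Mean of two independent experiments.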

HeLa cells [3] = experiment: Mitochondrial membrane potential; type: cell-based, human; conditions: 24 or 48 h
Jurkat cells [4] = experiment: Mitochondrial membrane potential; type: cell-based, human; conditions: 24 or 48 h
[5] = test system: panel of 11 human tumor cell lines; experiment: MTT antiproliferative assay, whole panel; type: cell-based; conditions: read-out: GI50 values across the panel
Outline: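 Leukemia lines grown in RPMI-1640 and adherent carcinoma lines in DMEM, each with 10% FBS plus penicillin/streptomycin. Seeded at 8 × 10³ cells/well and settled 18 h at 37 °C, 5% CO₂. Medium was then replaced with fresh medium holding graded compound concentrations from 10 mM DMSO stocks, in triplicate, for 72 h. Viability by MTT; GI50 is the concentration inhibiting proliferation by 50%.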

HeLa cells [6] = experiment: Annexin-V/PI apoptosis assay, HeLa; type: cell-based, human; conditions: 24 or 48 h
Outline: (§3)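 Human lines: HeLa grown in DMEM and Jurkat in RPMI-1640, each with 10% FBS, penicillin G and streptomycin. Cells exposed to test compound at several concentrations for 24 or 48 h, harvested and double-stained with annexin-V-FITC and PI. Surface phosphatidylserine read by flow cytometry, giving live, early apoptotic, late apoptotic and necrotic fractions. Mean ± SEM of three independent experiments.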

[7] = Metabolic stability in human liver microsomes; type: in vitro ADME; conditions: 10 μM
Outline: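 Pooled mixed-gender human liver microsomes (1.0 mg/mL) in 0.1 M KH₂PO₄, pH 7.4, with 10 μM final compound, with or without 1 mM NADPH; buffer-only controls. Microsomes added after 3-min equilibration at 37 °C. Stopped at 0, 15, 30 or 60 min with ice-cold acetonitrile, then centrifuged. Supernatants analysed by C18 HPLC with fluorescence detection (ex 344/em 493 nm). Percent remaining from peak area versus 0 min; mean ± SD, n = 3–4.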

HeLa cells [8] = experiment: Flow cytometric cell cycle analysis, HeLa; type: cell-based, human; conditions: 24 h, different concentrations
Outline: as §2

Jurkat cells [9] = experiment: ROS production; type: cell-based, human; conditions: 24 or 48 h
Outline: as §1

Jurkat cells [10] = experiment: Annexin-V/PI apoptosis assay, Jurkat; type: cell-based, human; conditions: 24 or 48 h
Outline: as §3

tubulin = conditions: cited from earlier work
bovine brain tubulin = bovine brain tubulin (Bos taurus, UniProt P81947+Q6B856); conditions: read-out: tubulin assembly IC50; cited from earlier work
A549 cell line = conditions: cited from earlier work

bovine brain tubulin, sequence (Q6B856 whole entry): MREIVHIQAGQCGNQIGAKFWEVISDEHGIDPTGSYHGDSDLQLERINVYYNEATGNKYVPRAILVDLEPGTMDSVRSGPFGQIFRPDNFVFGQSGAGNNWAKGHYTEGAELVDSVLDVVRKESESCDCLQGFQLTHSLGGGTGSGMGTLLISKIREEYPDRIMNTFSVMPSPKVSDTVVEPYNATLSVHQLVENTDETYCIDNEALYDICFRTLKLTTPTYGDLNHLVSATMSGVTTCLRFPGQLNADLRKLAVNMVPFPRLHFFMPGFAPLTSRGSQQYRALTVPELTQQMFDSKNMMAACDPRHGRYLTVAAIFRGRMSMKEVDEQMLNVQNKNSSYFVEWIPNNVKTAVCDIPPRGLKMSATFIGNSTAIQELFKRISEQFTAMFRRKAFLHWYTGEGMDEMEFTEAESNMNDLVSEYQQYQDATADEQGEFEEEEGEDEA
bovine brain tubulin, sequence (P81947 whole entry): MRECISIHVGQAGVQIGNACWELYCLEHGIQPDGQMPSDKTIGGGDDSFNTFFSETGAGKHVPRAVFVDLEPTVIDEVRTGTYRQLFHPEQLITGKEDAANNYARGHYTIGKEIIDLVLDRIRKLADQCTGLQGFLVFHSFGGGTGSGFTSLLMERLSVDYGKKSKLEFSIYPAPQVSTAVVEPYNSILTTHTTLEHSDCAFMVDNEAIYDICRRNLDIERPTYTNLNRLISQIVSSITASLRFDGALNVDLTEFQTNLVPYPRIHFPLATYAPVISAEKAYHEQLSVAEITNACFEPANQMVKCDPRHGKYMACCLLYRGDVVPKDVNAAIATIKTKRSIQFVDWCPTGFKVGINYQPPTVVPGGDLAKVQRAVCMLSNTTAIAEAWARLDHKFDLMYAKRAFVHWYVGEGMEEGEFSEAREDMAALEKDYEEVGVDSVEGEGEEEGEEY

Row | GI50 [5] [nM] | SMILES | ROS production (H2-DCFDA) (HeLa cells [1]) | cells with low mitochondrial transmembrane potential (JC-1) (HeLa cells [3]) | cells with low mitochondrial transmembrane potential (JC-1) (Jurkat cells [4]) | induction of apoptosis (annexin-V/PI) (HeLa cells [6]) | ROS production (H2-DCFDA) (Jurkat cells [9]) | induction of apoptosis (annexin-V/PI) (Jurkat cells [10]) | also measured
1 | 0.1 to 10 | O=C(c1ccccc1)n1ccc2c3c(=O)cc(-c4ccccc4)[nH]c3ccc21 [Compound 4a, 3-Benzoyl-7-phenyl-6H-pyrrolo[3,2-f]quinolin-9-one] | induced the production of large amounts of ROS | marked increase in the percentage of cells with low Δϕmt | marked increase in the percentage of cells with low Δϕmt | significant time- and concentration-dependent increase of apoptotic cells | induced the production of large amounts of ROS | significant time- and concentration-dependent increase of apoptotic cells | effect on cell cycle progression (Jurkat cells [2]): significant G2/M arrest in a concentration-dependent manner; influence of NADPH on compound disappearance ([7]; HLMs 1 mg/mL, with or without 1 mM NADPH): not influenced by the presence of NADPH; compound remaining ([7]; human liver microsomes 1 mg/mL, 60 min, 37 °C): more than 60%; effect on cell cycle progression (HeLa cells [8]): significant G2/M arrest in a concentration-dependent manner
2 | – | CS(=O)(=O)n1ccc2c3c(=O)cc(-c4ccccc4)[nH]c3ccc21 [Compound 4b, 3-Methanesulfonyl-7-phenyl-6H-pyrrolo[3,2-f]quinolin-9-one] | induced the production of large amounts of ROS | marked increase in the percentage of cells with low Δϕmt | marked increase in the percentage of cells with low Δϕmt | significant time- and concentration-dependent increase of apoptotic cells | induced the production of large amounts of ROS | significant time- and concentration-dependent increase of apoptotic cells | –
3 | 250 to 2650 | O=C(c1ccccc1)N1CCc2c1ccc1[nH]c(-c3ccccc3)cc(=O)c21 [Compound 7a, 3-benzoyl-1,2-dihydro-7-phenyl-6H-pyrrolo[3,2-f]quinolin-9-one] | – | – | – | – | – | – | –
4 | > 10000 | CS(=O)(=O)N1CCc2cc3[nH]c(-c4ccccc4)cc(=O)c3cc21 [Compound 8b, 1N-methanesulfonyl-2,3-dihydro-6-phenyl-5H-pyrrolo [2,3-g]quinolin-8-one] | – | – | – | – | – | – | –
5 | – | O=c1cc(-c2ccccc2)[nH]c2ccc3c(ccn3CC3CC3)c12 [Compound 10] | – | – | – | – | – | – | inhibition of colchicine binding (tubulin): 83%; IC50 (bovine brain tubulin): 900 nM; induction of autophagy (A549 cell line): induce autophagy
